The source made the active and inactive calls. No cut-off for these calls is given here. Where only a bound is given, the exact number is not on record here.

Experimental findings from ChEMBL document CHEMBL1269007, “Synthesis and biological evaluation of Apogossypolone derivatives as pan-active inhibitors of antiapoptotic B-cell lymphoma/leukemia-2 (Bcl-2) family proteins” (J Med Chem, 2010) are described below.

The test system of data set [1] is Mus musculus. The data set is described as follows: Reduction of spleen weight in human Bcl2 expressing B6 transgenic BALB/c mouse at 60 umol/kg, ip administered as single dose after 24 hrs. In kind it is functional. The arrangement: scale not given: the % may be the effect or the level left.
The target in data set [2] is Induced myeloid leukemia cell differentiation protein Mcl-1 (Homo sapiens, UniProt Q07820). The data set is described as follows: Displacement of FITC-Bim BH3 peptide from Mcl-1 after 10 mins by fluorescence polarization assay.
Chain of Induced myeloid leukemia cell differentiation protein Mcl-1 (Q07820 whole entry): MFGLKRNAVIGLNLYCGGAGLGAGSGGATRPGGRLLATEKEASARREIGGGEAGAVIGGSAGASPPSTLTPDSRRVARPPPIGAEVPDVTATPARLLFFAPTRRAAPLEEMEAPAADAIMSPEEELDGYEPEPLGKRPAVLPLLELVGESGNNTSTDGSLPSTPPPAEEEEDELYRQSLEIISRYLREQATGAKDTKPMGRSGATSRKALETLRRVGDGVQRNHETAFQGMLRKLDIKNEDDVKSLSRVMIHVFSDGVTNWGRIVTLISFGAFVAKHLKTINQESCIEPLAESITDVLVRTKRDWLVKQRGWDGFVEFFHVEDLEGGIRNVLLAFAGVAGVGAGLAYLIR
Data set [3] concerns Mus musculus. The data set is described as follows: Toxicity in human Bcl2 expressing B6 transgenic BALB/c mouse up to 120 umol/kg, ip administered as single dose after 24 hrs. In kind it is organism-based. Particulars: in vivo. An outline of the steps: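 B6 Bcl-2 transgenic Balb/c mice, age- and sex-matched, given one intraperitoneal dose (60 or 120 μmol/kg, also 30 μmol/kg) in ethanol:Cremophor EL:saline 10:10:80, 500 μL; survival and signs of toxicity observed over 24 h before sacrifice.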

Data set [4] has as its system Mus musculus. The data set is described as follows: Reduction of spleen weight in ip dosed human Bcl2 expressing B6 transgenic BALB/c mouse administered as single dose after 24 hrs. In kind it is functional, organism-based.
Data set [5] addresses T1, Bcl-2-like protein 1 (Homo sapiens, UniProt Q07817). The data set is described as follows: Displacement of F-BakBH3 from Bcl-xL after 30 mins by fluorescence polarization assay. Put shortly:
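GST-Bcl-XL ΔTM (100 nM) preincubated with varying compound concentrations in PBS pH 7.4 for 10 min at room temperature. FITC-labelled Bak BH3 peptide (2.5 μL of 100 nM stock) then added. Polarization read at 480/535 nm after 30 min at room temperature. Wild-type and mutant Bak BH3 peptides served as plate controls. IC50 from sigmoidal dose-response fit; mean of three independent experiments ± SE.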
(In general: In fluorescence polarisation assays a small probe gives low polarisation when free and higher when bound to something large.)

Data set [6] has as its target T1, Bcl-2-like protein 1. The data set is described as follows: Binding affinity Bcl-xL at 200 uM by one-dimensional 1H nuclear magnetic resonance spectroscopy.
Data set [7] in a line: Metabolic stability of the compound in rat microsomes after 40 mins. Particulars: read-out: Stability. In kind it is ADME, Microsome.
A short description of data set [8]: Metabolic stability of the compound in rat plasma after 40 mins. Particulars: read-out: Stability. In kind it is ADME, cell-free.
Data set [9] concerns the target Apoptosis regulator Bcl-2 (Homo sapiens, UniProt P10415). The data set is described as follows: Displacement of FITC-Bim BH3 peptide from Bcl-2 after 10 mins by fluorescence polarization assay.
The target of data set [10] is T2, Bcl-2-related protein A1 (Homo sapiens, UniProt Q16548).
T2 sequence (Q16548 whole entry): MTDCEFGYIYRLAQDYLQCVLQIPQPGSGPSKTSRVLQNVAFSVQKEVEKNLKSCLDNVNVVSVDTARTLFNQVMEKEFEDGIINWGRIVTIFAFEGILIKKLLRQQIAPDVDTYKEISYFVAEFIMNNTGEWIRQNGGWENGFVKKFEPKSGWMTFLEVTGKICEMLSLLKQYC
The data set is described as follows: Displacement of F-BakBH3 from Bfl-1 after 30 mins by fluorescence polarization assay.

Data set [11] can be described thus: Cytotoxicity against human H1299 cells expressing high level of Mcl-1 after 72 hrs by ATP-LITE assay. Particulars: NCI-H1299, 72 h. In kind it is functional, cell-based. Put shortly: (§1)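 Cells seeded in […] or RPMI1640 with 5 mM L-glutamine, 5% FBS, penicillin/streptomycin; H460 and H1299 at 2000, PC3 at 3000 cells/well. Compounds in 0.1% DMSO final added 24 h after seeding into fresh 5% serum medium; viability by ATP-LITE luminescence after 72 h, normalised to DMSO-treated cells.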

A short description of data set [12]: Cytotoxicity against human BP3 cells expressing high level of Bfl-1 and Mcl-1 after 24 hrs by annexin V-FITC and propidium iodide staining. Particulars: BP3, 24 h.
Data set [13] in a line: Cytotoxicity against human RS4:11 cells expressing high level of Bcl-2 and Bcl-xL after 24 hrs by annexin V-FITC and propidium iodide staining. Particulars: RS4-11, 24 h.
Data set [14] has as its system NCI-H460. The data set is described as follows: Cytotoxicity against human H460 cells expressing high level of Bcl-2 after 72 hrs by ATP-LITE assay. In kind it is functional, cell-based. Particulars: NCI-H460, 72 h. An outline of the steps: as §1
Data set [15] has as its system PC-3. The data set is described as follows: Cytotoxicity against human PC3 cells expressing high level of Bcl-xL after 72 hrs by ATP-LITE assay. In kind it is functional, cell-based. Particulars: PC-3, 72 h. An outline of the steps: as §1
The nature of data set [16]: Cytotoxicity against human RS4:11 cells expressing high level of Bcl-2 and Bcl-xL after 72 hrs by annexin V-FITC and propidium iodide staining. In kind it is functional, cell-based. Particulars: RS4-11, 72 h.

T1 sequence (Q07817 whole entry): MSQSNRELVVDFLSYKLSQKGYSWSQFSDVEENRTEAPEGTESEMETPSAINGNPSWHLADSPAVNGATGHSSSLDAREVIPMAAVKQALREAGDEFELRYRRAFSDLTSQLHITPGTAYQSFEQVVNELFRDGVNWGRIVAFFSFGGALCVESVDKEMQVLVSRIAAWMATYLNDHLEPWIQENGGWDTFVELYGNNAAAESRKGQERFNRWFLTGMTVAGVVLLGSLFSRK
Chain of Apoptosis regulator Bcl-2 (P10415 whole entry): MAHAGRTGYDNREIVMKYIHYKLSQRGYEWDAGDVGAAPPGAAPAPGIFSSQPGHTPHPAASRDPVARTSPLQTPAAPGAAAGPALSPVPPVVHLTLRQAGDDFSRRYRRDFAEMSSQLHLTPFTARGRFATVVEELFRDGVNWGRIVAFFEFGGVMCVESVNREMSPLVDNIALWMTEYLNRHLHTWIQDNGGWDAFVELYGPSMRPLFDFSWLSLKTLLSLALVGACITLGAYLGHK

For the compound `CC1=C(C2=C(C)C(=O)c3c(cc(O)c(O)c3CC(C)C)C2=O)C(=O)c2cc(O)c(O)c(CC(C)C)c2C1=O`, the Activity in data set [1] is over 30%; in [3], “Non-toxic”; in data set [4], “Dose-dependent effect”. Further, the Ki was 0.31 µM in [2], 0.37 µM in data set [5], 0.17 µM in [9] and 0.93 µM in data set [10]. Also, the outcome in data set [6] was Active. Besides, the remaining at 40 min in [7] was determined as 69%; in [8], 98%.

For `CC1=C(C2=C(C)C(=O)c3c(cc(O)c(O)c3CCC(C)(C)c3ccccc3)C2=O)C(=O)c2cc(O)c(O)c(CCC(C)(C)c3ccccc3)c2C1=O`, the EC50 worked out at 2.16 µM in data set [11]; 30 µM in data set [12]; 15 µM in data set [13]; 1.62 µM in data set [14]; 2 µM in [15]. In addition, in [4], the Activity result is “Dose-dependent effect”. Further, in data set [6], the result was Active.

As to `CCc1ccc(CCNC(=O)c2c(O)c(O)cc3c2C(=O)C(C)=C(C2=C(C)C(=O)c4c(cc(O)c(O)c4C(=O)NCCc4ccc(CC)cc4)C2=O)C3=O)cc1`, the IC50 in data set [2] was determined as 0.32 µM; in data set [5], 0.24 µM; in data set [9] it was 0.21 µM; in data set [10], 1.25 µM. In addition, the Ki was found to be 0.21 µM in data set [2], 0.16 µM in data set [5], 0.14 µM in [9] and 0.87 µM in [10]. Also, the Activity entry in data set [4] was “Dose-dependent effect”. Moreover, the outcome in [6] was Active. Also, the EC50 in data set [13] was over 30 µM.

`CC1=C(C2=C(C)C(=O)c3c(cc(O)c(O)c3CC3CCCC3)C2=O)C(=O)c2cc(O)c(O)c(CC3CCCC3)c2C1=O`: the EC50 was found to be 2.32 µM in data set [11]; 12.8 µM in [12]; 9.83 µM in data set [13]; 0.7 µM in data set [14]; 5.5 µM in data set [15]. Also, the IC50 in data set [2] stood at 3.08 µM; in data set [5] it was 2.99 µM; in [9], 2.27 µM. Also, the figures for the Ki in data set [2], in [5] and in data set [9] were 2.07 µM, 2 µM and 1.53 µM, respectively. Moreover, the Activity entry in [4] was “Dose-dependent effect”. The result in data set [6] was Active.

Consider `CC1=C(C2=C(C)C(=O)c3c(cc(O)c(O)c3C(=O)NCc3cccc(C)c3)C2=O)C(=O)c2cc(O)c(O)c(C(=O)NCc3cccc(C)c3)c2C1=O`, for which the EC50 was over 30 µM in data set [11]; 21.6 µM in data set [12]; over 30 µM in [13]; 6.16 µM in data set [14]; 5.44 µM in data set [15]. Moreover, the Activity result in data set [4] is “Dose-dependent effect”. The result in data set [6] was Active.

Turning to `CC1=C(C2=C(C)C(=O)c3c(cc(O)c(O)c3C(=O)Cc3ccccc3)C2=O)C(=O)c2cc(O)c(O)c(C(=O)Cc3ccccc3)c2C1=O`, the EC50 in data set [11] is over 30 µM; in [12], 9.58 µM; in [16] it was over 30 µM; in [14] it was 7.38 µM; in [15], 5.44 µM. In addition, the IC50 was found to be 0.35 µM in data set [2], 0.34 µM in [5], 0.22 µM in data set [9] and 0.69 µM in data set [10]. Also, the Ki was found to be 0.23 µM in [2], 0.24 µM in data set [5], 0.15 µM in [9] and 0.46 µM in data set [10]. Besides, in data set [4], the Activity result is “Dose-dependent effect”. Moreover, the result in data set [6] was Active.

In the case of `CC1=C(C2=C(C)C(=O)c3c(cc(O)c(O)c3CCCc3ccc(F)cc3)C2=O)C(=O)c2cc(O)c(O)c(CCCc3ccc(F)cc3)c2C1=O`, the EC50 amounted to 1.91 µM in data set [11]; 14.6 µM in [12]; 11.2 µM in [13]; 1.48 µM in [14]; 2.62 µM in data set [15]. The Activity result in [4] is “Dose-dependent effect”. Moreover, the result in data set [6] was Active.

As to `CC1=C(C2=C(C)C(=O)c3c(cc(O)c(O)c3CCc3ccccc3)C2=O)C(=O)c2cc(O)c(O)c(CCc3ccccc3)c2C1=O`, the EC50 is 0.85 µM in [11]; 8.72 µM in [12]; 4.75 µM in [16]; 1.04 µM in data set [14]; 1.4 µM in data set [15]. The IC50 in data set [2] was 1.29 µM; in [5] it was 1.79 µM; in [9] it was 2.57 µM; in data set [10] it was 9.72 µM. Besides, the Ki in [2] was determined as 0.87 µM; in [5], 1.2 µM; in data set [9], 1.73 µM; in data set [10], 6.47 µM. Besides, in [4], the Activity result was “Dose-dependent effect”. The outcome in [6] was Active. Further, the remaining at 40 min in [7] was found to be 89%; in data set [8], 81%.

As for `CC1=C(C2=C(C)C(=O)c3c(cc(O)c(O)c3Cc3ccc(-c4ccccc4)cc3)C2=O)C(=O)c2cc(O)c(O)c(Cc3ccc(-c4ccccc4)cc3)c2C1=O`, the EC50 in data set [11] was 10.3 µM; in [12], 0.81 µM; in [13] it was 1.74 µM; in [14], 0.98 µM; in [15], 2.97 µM. Also, in data set [4], the Activity entry was “Dose-dependent effect”. Moreover, the outcome in data set [6] was Active.

Take `CC1=C(C2=C(C)C(=O)c3c(cc(O)c(O)c3CCCc3ccccc3)C2=O)C(=O)c2cc(O)c(O)c(CCCc3ccccc3)c2C1=O`: the EC50 in data set [11] was 1.53 µM; in data set [16], 3.83 µM; in [14], 0.92 µM; in data set [15] it was 1.3 µM. For the same compound, the IC50 in data set [2] worked out at 0.67 µM; in [5] it was 1.44 µM; in data set [9], 2.17 µM; in [10], 5.27 µM. For the same compound, the Ki came out at 0.45 µM in data set [2], 0.96 µM in data set [5], 1.45 µM in [9] and 3.53 µM in [10]. Also, in data set [4], the Activity result was “Dose-dependent effect”. For the same compound, the outcome in data set [6] was Active. Further, the remaining at 40 min turned out to be 88% in data set [7] and 87% in data set [8].

`CC1=C(C2=C(C)C(=O)c3c(cc(O)c(O)c3CCC3CCCCC3)C2=O)C(=O)c2cc(O)c(O)c(CCC3CCCCC3)c2C1=O`: the concentration giving a half-maximal response (EC50) in data set [11] was 1.32 µM; in data set [12] it was 15.6 µM; in data set [13], 15.7 µM; in data set [14], 2.2 µM; in data set [15], 2.4 µM. Besides, the IC50 came out at 5.9 µM in data set [2], 12.7 µM in data set [5] and 6.73 µM in data set [9]. Moreover, the Ki amounted to 3.93 µM in data set [2], 8.4 µM in data set [5] and 4.47 µM in data set [9]. Besides, the Activity entry in data set [3] is “Non-toxic”; in data set [4], “Dose-dependent effect”. For the same compound, the result in [6] was Active. The remaining at 40 min came out at 98% in data set [7] and 74% in data set [8].

For the compound `CC1=C(C2=C(C)C(=O)c3c(cc(O)c(O)c3CCc3ccc(OC(F)(F)F)cc3)C2=O)C(=O)c2cc(O)c(O)c(CCc3ccc(OC(F)(F)F)cc3)c2C1=O`, the EC50 turned out to be 2.38 µM in data set [11]; 16.1 µM in [12]; 7.32 µM in data set [13]; 1.44 µM in data set [14]; 8.99 µM in [15]. In addition, in data set [4], the Activity result is “Dose-dependent effect”. In data set [6], the result was Active.

By Ki is commonly meant the equilibrium dissociation constant of an inhibitor or competing ligand from its target. Broadly, the EC50 is the concentration giving half of the maximal effect. As usually defined, the IC50 is the midpoint of a concentration-inhibition curve.
